Test results from ChEMBL document CHEMBL3108778, “Structure-activity relationships of synthetic cordycepin analogues as experimental therapeutics for African trypanosomiasis” (J Med Chem, 2013).
pIC50, pKi: −log10 of the molar value. The source made the active and inactive calls. No cut-off for these calls is given here.

Assays:
[1] = Displacement of [2,8-3H]-adenosine from Trypanosoma brucei AT1/P2 expressed in bloodstream stage of Trypanosoma brucei brucei B48
How it was run: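 Bloodstream T. b. brucei B48 clone with endogenous TbAT1 deleted and TbAT1 overexpressed. Cells were incubated 20 s with 0.05 μM [2,8-³H]adenosine plus competitor (typically 10 nM–100 μM). Uptake was stopped with ice-cold 1 mM adenosine and centrifugation through oil. Ki came from competition curves, triplicates on at least three occasions.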

[2] = system: Trypanosoma brucei brucei; assay: Trypanocidal activity against bloodstream stage of Trypanosoma brucei brucei AnTat1.1E after 72 hrs by WST-1 assay; format: functional, organism-based
How it was run: (§1)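 Bloodstream trypanosomes (6000/well) in log phase were treated in IMDM with 10% FCS for 72 h at 37 °C, 5% CO₂. Compounds were 11-step serial dilutions from DMSO stocks, final DMSO at most 0.25%. Controls were DMSO and 10 μM 3′-deoxyadenosine. Where stated, 1.5 μM deoxycoformycin was co-added. Readout was WST-1 for 2 h, A450. EC50 came from variable-slope nonlinear regression.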

L929 = assay: Cytotoxicity against mouse L929 cells assessed as cell viability after 72 hrs by WST-1 assay; format: cell-based; conditions: L929, 72 h
How it was run: (§2)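 MOLT4 (10⁴/well) or L929 (5 × 10³/well) cells were kept in RPMI with 10% FCS and exposed to serial dilutions for 72 h at 37 °C, 5% CO₂. Final DMSO was at most 0.25%. Where stated, 1.5 μM deoxycoformycin was co-added. WST-1 was added for 2 h and A450 read. EC50 came from variable-slope nonlinear fits; triplicate cultures.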

[3] = system: Trypanosoma brucei brucei; assay: Trypanocidal activity against bloodstream stage of Trypanosoma brucei brucei AnTat1.1E infected in C57BL6J (B6) mouse assessed as reduction of parasitemia at 4 mg/kg, ip qd administered for 3 days measured after 40 days in presence of deoxycoformycin; format: functional, organism-based; design: dose 4 mg/kg
How it was run: (§3)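 Mice were infected ip with T. b. brucei AnTat1.1E and treated ip once daily starting 2 h later. Where stated, 0.2 mg/kg deoxycoformycin was co-given. Vehicle was PBS with 1.25% final DMSO. Parasitemia and weight were recorded every other day, then twice weekly after 30 days. At least six mice per group.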

[4] = system: Trypanosoma brucei brucei; assay: Trypanocidal activity against bloodstream stage of Trypanosoma brucei brucei AnTat1.1E infected in C57BL6J (B6) mouse assessed as reduction of parasitemia at 4 mg/kg, ip qd administered for 10 days measured after 18 days; format: functional, organism-based; design: dose 4 mg/kg; how it was run: as §3
[5] = system: Trypanosoma brucei brucei; assay: Trypanocidal activity against bloodstream stage of Trypanosoma brucei brucei AnTat1.1E after 72 hrs by WST-1 assay in presence of deoxycoformycin; format: functional, organism-based; how it was run: as §1
[6] = system: Trypanosoma brucei brucei; assay: Trypanocidal activity against bloodstream stage of Trypanosoma brucei brucei AnTat1.1E infected in C57BL6J (B6) mouse assessed as reduction of parasitemia at 4 mg/kg, ip qd administered for 10 days measured after 19 to 30 days; format: functional, organism-based; design: dose 4 mg/kg; how it was run: as §3
MOLT-4 [7] = assay: Cytotoxicity against human MOLT4 cells assessed as cell viability after 72 hrs by WST-1 assay in presence of deoxycoformycin; format: cell-based; conditions: MOLT-4, 72 h; how it was run: as §2
[8] = Metabolic stability in CD-1 mouse liver microsomes at 1 uM by LC-MS/MS analysis; format: ADME, Microsome
How it was run: (§4)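 Pooled human or male CD-1 mouse liver microsomes (0.5 mg/mL) were incubated with 1 μM compound in 0.1 M phosphate pH 7.4, started with 1 mM NADPH. Sampling was at 0, 5, 15 and 40 min, quenched with cold acetonitrile containing warfarin internal standard. Analysis was LC-MS/MS on a relative basis; intrinsic clearance by the well-stirred model. Midazolam and dextromethorphan were CYP controls.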

[9] = Apparent initial half life in C57BL/6 mouse at 25 mg/kg, po; format: ADME, organism-based; design: dose 25 mg/kg, route oral; conditions: in vivo, read-out: alphat1/2(app) (converted)
[10] = Apparent permeability across apical to basolateral side in human Caco2 cells at 10 uM by LC-MS/MS analysis; format: ADME, cell-based; conditions: Caco-2
How it was run: (§5)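 Caco-2 monolayers (passage 94–105) were used on day 21 on permeable filters. Transport was run in both directions at pH 7.4 on both sides, 37 °C, 500 rpm stirring. The receiver side was sampled at 15, 30 and 60 min, the donor side at 60 min for mass balance. Mannitol served as integrity marker. LC-MS/MS used a 10–1000 nM external standard curve.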

[11] = Apparent permeability across basolateral to apical side in human Caco2 cells at 10 uM by LC-MS/MS analysis; format: ADME, cell-based; conditions: Caco-2; how it was run: as §5
[12] = Apparent permeability across apical to basolateral side in human Caco2 cells assessed as compound recovery at 10 uM by LC-MS/MS analysis; format: ADME, cell-based; conditions: Caco-2, read-out: Papp; how it was run: as §5
[13] = Tmax in C57BL/6 mouse at 25 mg/kg, po and ip; format: ADME, organism-based; design: dose 25 mg/kg, route oral; conditions: in vivo
[14] = Cmax in C57BL/6 mouse at 25 mg/kg, ip; format: ADME, organism-based; design: dose 25 mg/kg, route intraperitoneal; conditions: in vivo
[15] = Metabolic stability in human plasma at 10 uM measured over 4 hrs by LC-MS/MS analysis; format: ADME, cell-free; conditions: read-out: Stability
How it was run: (§6)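 Pooled human plasma (four donors) was spiked with 10 μM final compound. It was dialysed against isotonic phosphate buffer pH 7.4 for 4 h at 37 °C by rapid equilibrium dialysis. A separate sealed plasma sample was held 4 h at 37 °C for stability. Samples were methanol-precipitated and quantified by LC-MS/MS.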

[16] = system: Trypanosoma brucei brucei; assay: Trypanocidal activity against bloodstream stage of Trypanosoma brucei brucei AnTat1.1E infected in acute C57BL6J (B6) mouse HAT model assessed as day of parasitemia relapse at 15 mg/kg, po qd administered for 5 days; format: functional
Caco-2 = assay: Efflux ratio of apparent permeability across basolateral to apical side over apical to basolateral side in human Caco2 cells at 10 uM by LC-MS/MS analysis; conditions: caco-2, 10 µM
[17] = Cmax in C57BL/6 mouse at 25 mg/kg, po; format: ADME, organism-based; design: dose 25 mg/kg, route oral; conditions: in vivo
Liver microsome = assay: Metabolic stability in human liver microsomes at 1 uM by LC-MS/MS analysis; format: ADME; how it was run: as §4
MOLT-4 [18] = assay: Cytotoxicity against human MOLT4 cells assessed as cell viability after 72 hrs by WST-1 assay; format: cell-based; conditions: MOLT-4, 72 h; how it was run: as §2
[19] = Apparent permeability across basolateral to apical side in human Caco2 cells assessed as compound recovery at 10 uM by LC-MS/MS analysis; format: ADME, cell-based; conditions: Caco-2, read-out: Papp; how it was run: as §5
[20] = Apparent terminal half life in C57BL/6 mouse at 25 mg/kg, ip; format: ADME, organism-based; design: dose 25 mg/kg, route intraperitoneal; conditions: in vivo, read-out: betat1/2(app) (converted)
[21] = system: Trypanosoma brucei brucei; assay: Trypanocidal activity against bloodstream stage of Trypanosoma brucei brucei AnTat1.1E infected in acute C57BL6J (B6) mouse HAT model assessed as day of parasitemia relapse at 5 mg/kg, po qd administered for 5 days in presence of deoxycoformycin; format: functional
[22] = Fraction unbound in human plasma at 10 uM after 4 hrs by equilibrium dialysis method; format: ADME, cell-free; how it was run: as §6
[23] = system: Trypanosoma brucei brucei; assay: Trypanocidal activity against bloodstream stage of Trypanosoma brucei brucei AnTat1.1E infected in acute C57BL6J (B6) mouse HAT model assessed as day of parasitemia relapse at 1 mg/kg, po bid administered for 5 days; format: functional
[24] = system: Trypanosoma brucei brucei; assay: Trypanocidal activity against bloodstream stage of Trypanosoma brucei brucei AnTat1.1E after 72 hrs by WST-1 assay in presence of adenosine kinase inhibitor ABT702; format: functional, organism-based
Trypanosoma brucei [25] = assay: Trypanocidal activity against bloodstream stage of Trypanosoma brucei after 72 hrs by WST-1 assay; format: functional, organism-based; how it was run: as §1
[26] = system: Trypanosoma brucei brucei; assay: Trypanocidal activity against bloodstream stage of Trypanosoma brucei brucei AnTat1.1E infected in acute C57BL6J (B6) mouse HAT model assessed as reduction of parasitemia at 30 mg/kg, po qd administered for 6 days measured after 90 days; format: functional, organism-based; design: dose 30 mg/kg
[27] = system: Trypanosoma brucei brucei; assay: Trypanocidal activity against bloodstream stage of Trypanosoma brucei brucei AnTat1.1E infected in acute C57BL6J (B6) mouse HAT model assessed as day of parasitemia relapse at 5 mg/kg, po qd administered for 5 days; format: functional
Trypanosoma brucei [28] = assay: Trypanocidal activity against bloodstream stage of Trypanosoma brucei after 72 hrs by WST-1 assay in presence of deoxycoformycin; format: functional, organism-based; how it was run: as §1
[29] = Apparent initial half life in C57BL/6 mouse at 25 mg/kg, ip; format: ADME, organism-based; design: dose 25 mg/kg, route intraperitoneal; conditions: in vivo, read-out: alphat1/2(app) (converted)
[30] = Apparent terminal half life in C57BL/6 mouse at 25 mg/kg, po; format: ADME, organism-based; design: dose 25 mg/kg, route oral; conditions: in vivo, read-out: betat1/2(app) (converted)
[31] = system: Trypanosoma brucei brucei; assay: Trypanocidal activity against bloodstream stage of Trypanosoma brucei brucei AnTat1.1E infected in C57BL6J (B6) mouse assessed as reduction of parasitemia at 2 mg/kg, ip qd administered for 3 days measured after 40 days in presence of deoxycoformycin; format: functional, organism-based; design: dose 2 mg/kg; how it was run: as §3
Trypanosoma brucei [32] = assay: Trypanocidal activity against Trypanosoma brucei; format: functional, organism-based; how it was run: as §1
[33] = system: Trypanosoma brucei brucei; assay: Trypanocidal activity against bloodstream stage of Trypanosoma brucei brucei AnTat1.1E infected in C57BL6J (B6) mouse assessed as reduction of parasitemia at 2 mg/kg, ip qd measured after 30 days; format: functional, organism-based; design: dose 2 mg/kg; how it was run: as §3

SMILES: Nc1[nH]cnc2ncnc1-2 [ADENINE]
- pKi [1]: 6.55

SMILES: Nc1nc(F)nc2c1ncn2[C@@H]1O[C@H](CO)[C@@H](O)[C@H]1O
- pKi [1]: 5.57
- pIC50 ([2]; read-out: IC50): < 4.00

SMILES: CCCCCCCC(=O)Nc1ncnc2c1ncn2[C@@H]1O[C@H](CO)C[C@H]1O
- pIC50 (L929): 4.73
- Activity [3]: Active
- Activity [4]: Active
- pIC50 [5]: 9.00
- Activity [6]: inactive
- pIC50 ([2]; read-out: IC50(app)): 7.55

SMILES: Nc1nc(Cl)nc2c1ncn2[C@@H]1O[C@H](CO)[C@@H](O)[C@H]1O
- pKi [1]: 5.02

SMILES: Nc1nc(F)nc2c1ncn2[C@@H]1O[C@H](CO)C[C@@H]1O
- pIC50 ([2]; read-out: IC50): < 4.00

SMILES: OC[C@@H]1C[C@@H](O)[C@H](n2cnc3cncnc32)O1
- pIC50 (L929): < 4.00
- pIC50 ([2]; read-out: IC50): 5.06

SMILES: Nc1nc(F)nc2c1ncn2[C@@H]1O[C@H](CO)C[C@H]1O
- pKi [1]: 6.02
- pIC50 (MOLT-4 [7]): 5.67
- Stability [8]: Stable
- half-life [9]: 54 min
- Papp A→B at 10 µM [10]: 3 ×10⁻⁶ cm/s
- Papp B→A at 10 µM [11]: 1.4 ×10⁻⁶ cm/s
- recovery at 10 µM [12]: 102%
- Tmax [13]: 30 min
- Cmax [14]: 9.17 µM
- remaining at 4 h, 10 µM [15]: 98%
- Time [16]: 7 days
- Ratio (Caco-2): 0.5
- Cmax [17]: 4 µM
- Stability (Liver microsome): Stable
- pIC50 (MOLT-4 [18]): 5.61
- recovery at 10 µM [19]: 104%
- half-life [20]: 366 min
- Time [21]: 5 days
- pIC50 ([2]; read-out: IC50): 6.77
- fraction unbound at 4 h, 10 µM [22]: 1
- Time [23]: 2 days
- Activity [24]: inactive
- pIC50 (Trypanosoma brucei [25]): 6.75
- Activity [26]: Active
- Time [27]: 7 days
- pIC50 (Trypanosoma brucei [28]): 6.77
- half-life [29]: 36 min
- half-life [30]: 408 min

SMILES: Nc1nc(Cl)nc2c1ncn2[C@@H]1O[C@H](CO)C[C@H]1O
- pKi [1]: 5.40
- pIC50 ([2]; read-out: IC50): < 4.30

SMILES: Nc1[nH]c(Cl)nc2ncnc1-2
- pKi [1]: 5.59

SMILES: Nc1ncnc2c1ncn2[C@@H]1O[C@H](CO)[C@H]2O[C@H]21
- pIC50 ([2]; read-out: IC50): < 4.00

SMILES: Nc1nc(F)nc2nc[nH]c12
- pKi [1]: 6.05
- pIC50 ([2]; read-out: IC50): < 4.00

SMILES: Nc1nc(NCCO)nc2c1ncn2[C@@H]1O[C@H](CO)C[C@H]1O
- pIC50 ([2]; read-out: IC50): < 4.30

SMILES: OC[C@H]1O[C@@H](n2cnc3cncnc32)[C@H](O)[C@@H]1O [NEBULARINE]
- pIC50 (L929): 5.63
- pIC50 ([2]; read-out: IC50): 5.94

SMILES: Nc1ncnc2c1ncn2[C@@H]1O[C@H](CO)[C@@H](O)[C@@H]1O [VIDARABINE]
- pIC50 ([2]; read-out: IC50): < 4.00

SMILES: Nc1ncnc2c1ncn2[C@@H]1O[C@H](CO)C[C@H]1O [CORDYCEPIN]
- pKi [1]: 6.74
- Activity [31]: Active
- pIC50 (MOLT-4 [7]): 7.00
- pIC50 (L929): 4.54
- pIC50 (MOLT-4 [18]): ≤ 4.00
- pIC50 ([2]; read-out: IC50): 7.52
- Activity [24]: inactive
- pIC50 (Trypanosoma brucei [25]): 7.38
- pIC50 (Trypanosoma brucei [32]): 7.49
- pIC50 (Trypanosoma brucei [28]): 8.92
- Activity [33]: inactive
